Measured values published in ChEMBL document CHEMBL1155222, “Synthesis and anticancer activity of N-bis(trifluoromethyl)alkyl-N'-thiazolyl and N-bis(trifluoromethyl)alkyl-N'-benzothiazolyl ureas” (2009).
Values belong to the compound of their own block, whether it stands above or below them.

Key:
Format in all cases: functional
[1] = tested on: NCI-H522; experiment: Anticancer activity against human NCI-H522 cells after 48 hrs by sulforhodamine B assay; conditions: NCI-H522, 48 h
Method in brief: (§1)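 NCI 60-cell-line screen. Cells grown in RPMI 1640 with 5% FBS and 2 mM L-glutamine, plated at 5000–40,000 cells/well, and preincubated 24 h at 37 °C under 5% CO2. Compounds were taken from DMSO stocks and tested at five final concentrations, 10^-4 to 10^-8 M, for 48 h. Cells were TCA-fixed, stained with 0.4% SRB, and read at 515 nm. GI50, TGI and LC50 were derived as log molar values.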

[2] = tested on: HOP-92; experiment: Anticancer activity against human HOP92 cells after 48 hrs by sulforhodamine B assay; conditions: HOP-92, 48 h; method in brief: as §1
[3] = tested on: CAKI-1; experiment: Anticancer activity against human Caki1 cells after 48 hrs by sulforhodamine B assay; conditions: CAKI-1, 48 h; method in brief: as §1
[4] = tested on: KM12; experiment: Anticancer activity against human KM12 cells after 48 hrs by sulforhodamine B assay; conditions: KM12, 48 h; method in brief: as §1
[5] = tested on: RXF 393; experiment: Anticancer activity against human RXF393 cells after 48 hrs by sulforhodamine B assay; conditions: RXF 393, 48 h; method in brief: as §1
[6] = tested on: SW-620; experiment: Anticancer activity against human SW620 cells after 48 hrs by sulforhodamine B assay; conditions: SW-620, 48 h
Method in brief: (§2)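 NCI 60-cell-line panel; cells grown in RPMI 1640 with 5% FBS and 2 mM L-glutamine, plated at 5000–40,000 cells/well and preincubated 24 h at 37 °C, 5% CO2. Compounds came from DMSO stocks diluted in medium with gentamicin and were tested at five final concentrations, 10^-4 to 10^-8 M, for 48 h. Cells were fixed with TCA, stained with SRB and read at 515 nm. GI50, TGI and LC50 were derived as log molar values.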

[7] = tested on: HCC 2998; experiment: Anticancer activity against human HCC2998 cells after 48 hrs by sulforhodamine B assay; conditions: HCC 2998, 48 h; method in brief: as §1
[8] = tested on: NCI-H322M; experiment: Anticancer activity against human NCI-H322M cells after 48 hrs by sulforhodamine B assay; method in brief: as §1
[9] = tested on: PC-3; experiment: Anticancer activity against human PC3 cells after 48 hrs by sulforhodamine B assay; conditions: PC-3, 48 h; method in brief: as §1
[10] = tested on: M14; experiment: Anticancer activity against human M14 cells after 48 hrs by sulforhodamine B assay; conditions: M14, 48 h; method in brief: as §1
[11] = tested on: SF-295; experiment: Anticancer activity against human SF295 cells after 48 hrs by sulforhodamine B assay; conditions: SF-295, 48 h; method in brief: as §1
[12] = tested on: OVCAR-3; experiment: Anticancer activity against human OVCAR-3 cells after 48 hrs by sulforhodamine B assay; conditions: OVCAR-3, 48 h; method in brief: as §1
[13] = tested on: SF-539; experiment: Anticancer activity against human SF539 cells after 48 hrs by sulforhodamine B assay; conditions: SF-539, 48 h; method in brief: as §1
[14] = tested on: IGROV-1; experiment: Anticancer activity against human IGROV1 cells after 48 hrs by sulforhodamine B assay; conditions: IGROV-1, 48 h; method in brief: as §1
[15] = tested on: CCRF-CEM; experiment: Anticancer activity against human CCRF-CEM cells after 48 hrs by sulforhodamine B assay; method in brief: as §1
[16] = tested on: SK-OV-3; experiment: Anticancer activity against human SKOV3 cells after 48 hrs by sulforhodamine B assay; conditions: SK-OV-3, 48 h; method in brief: as §1
[17] = tested on: SR; experiment: Anticancer activity against human SR cells after 48 hrs by sulforhodamine B assay; method in brief: as §2
[18] = tested on: HCT-116; experiment: Anticancer activity against human HCT116 cells after 48 hrs by sulforhodamine B assay; conditions: HCT-116, 48 h; method in brief: as §1
[19] = tested on: SK-MEL-2; experiment: Anticancer activity against human SK-MEL-2 cells after 48 hrs by sulforhodamine B assay; conditions: SK-MEL-2, 48 h; method in brief: as §1
[20] = tested on: NCI/ADR-RES; experiment: Anticancer activity against human NCI/ADR-RES cells after 48 hrs by sulforhodamine B assay; method in brief: as §1
[21] = tested on: UACC-257; experiment: Anticancer activity against human UACC257 cells after 48 hrs by sulforhodamine B assay; conditions: UACC-257, 48 h; method in brief: as §2
[22] = tested on: SNB-75; experiment: Anticancer activity against human SNB75 cells after 48 hrs by sulforhodamine B assay; conditions: SNB-75, 48 h; method in brief: as §2
[23] = tested on: MDA-N; experiment: Anticancer activity against human MDA-N cells after 48 hrs by sulforhodamine B assay; method in brief: as §1
[24] = tested on: U-251; experiment: Anticancer activity against human U251 cells after 48 hrs by sulforhodamine B assay; conditions: U-251, 48 h; method in brief: as §2
[25] = tested on: A549; experiment: Anticancer activity against human A549 cells after 48 hrs by sulforhodamine B assay; conditions: A549, 48 h; method in brief: as §1
[26] = tested on: TK-10; experiment: Anticancer activity against human TK10 cells after 48 hrs by sulforhodamine B assay; conditions: TK-10, 48 h; method in brief: as §2
[27] = tested on: SN12C; experiment: Anticancer activity against human SN12C cells after 48 hrs by sulforhodamine B assay; method in brief: as §2
[28] = tested on: OVCAR-5; experiment: Anticancer activity against human OVCAR5 cells after 48 hrs by sulforhodamine B assay; conditions: OVCAR-5, 48 h; method in brief: as §1
[29] = tested on: LOX IMVI; experiment: Anticancer activity against human LOXIMVI cells after 48 hrs by sulforhodamine B assay; method in brief: as §1
[30] = tested on: T47D; experiment: Anticancer activity against human T47D cells after 48 hrs by sulforhodamine B assay; method in brief: as §2
[31] = tested on: OVCAR-4; experiment: Anticancer activity against human OVCAR4 cells after 48 hrs by sulforhodamine B assay; conditions: OVCAR-4, 48 h; method in brief: as §1
[32] = tested on: HCT-15; experiment: Anticancer activity against human HCT15 cells after 48 hrs by sulforhodamine B assay; conditions: HCT-15, 48 h; method in brief: as §1
[33] = tested on: 786-0; experiment: Anticancer activity against human 786-0 cells after 48 hrs by sulforhodamine B assay; conditions: 786-0, 48 h; method in brief: as §1
[34] = tested on: UO-31; experiment: Anticancer activity against human UO31 cells after 48 hrs by sulforhodamine B assay; conditions: UO-31, 48 h; method in brief: as §2
[35] = tested on: SK-MEL-28; experiment: Anticancer activity against human SK-MEL-28 cells after 48 hrs by sulforhodamine B assay; conditions: SK-MEL-28, 48 h; method in brief: as §1
[36] = tested on: HT-29; experiment: Anticancer activity against human HT-29 cells after 48 hrs by sulforhodamine B assay; conditions: HT-29, 48 h; method in brief: as §1
[37] = tested on: OVCAR-8; experiment: Anticancer activity against human OVCAR8 cells after 48 hrs by sulforhodamine B assay; conditions: OVCAR-8, 48 h; method in brief: as §1
[38] = tested on: ACHN; experiment: Anticancer activity against human ACHN cells after 48 hrs by sulforhodamine B assay; method in brief: as §1
[39] = tested on: EKVX; experiment: Anticancer activity against human EKVX cells after 48 hrs by sulforhodamine B assay; method in brief: as §1
[40] = tested on: A498; experiment: Anticancer activity against human A498 cells after 48 hrs by sulforhodamine B assay; conditions: A498, 48 h; method in brief: as §1
[41] = tested on: HOP-62; experiment: Anticancer activity against human HOP62 cells after 48 hrs by sulforhodamine B assay; conditions: HOP-62, 48 h; method in brief: as §1
[42] = tested on: SK-MEL-5; experiment: Anticancer activity against human SK-MEL-5 cells after 48 hrs by sulforhodamine B assay; conditions: SK-MEL-5, 48 h; method in brief: as §1
[43] = tested on: UACC-62; experiment: Anticancer activity against human UACC62 cells after 48 hrs by sulforhodamine B assay; conditions: UACC-62, 48 h; method in brief: as §2
[44] = tested on: COLO 205; experiment: Anticancer activity against human COLO205 cells after 48 hrs by sulforhodamine B assay; conditions: COLO 205, 48 h; method in brief: as §1
[45] = Anticancer activity against human Hs 578T cells after 48 hrs by sulforhodamine B assay; method in brief: as §1

GI50 [1]: 38 µM
GI50 [6]: 83.2 µM
GI50 [7]: 74.1 µM
GI50 [8]: > 100 µM
GI50 [9]: 0.0794 µM
GI50 [12]: 61.7 µM
GI50 [15]: 19.5 µM
GI50 [16]: > 100 µM
GI50 [18]: 46.8 µM
GI50 [19]: 20 µM
GI50 [24]: 40.7 µM
GI50 [25]: 44.7 µM
GI50 [28]: > 100 µM
GI50 [30]: 38.9 µM
GI50 [31]: 83.2 µM
GI50 [32]: 53.7 µM
GI50 [33]: > 100 µM
GI50 [35]: 72.4 µM
GI50 [36]: 41.7 µM
GI50 [37]: 53.7 µM
GI50 [38]: 61.7 µM
GI50 [42]: 33.9 µM
GI50 [44]: 74.1 µM
Structure (SMILES): CCC(NC(=O)Nc1nccs1)(C(F)(F)F)C(F)(F)F
GI50 [2]: 60.3 µM
GI50 [3]: 83.2 µM
GI50 [4]: 46.8 µM
GI50 [5]: 83.2 µM
GI50 [10]: 38 µM
GI50 [11]: 52.5 µM
GI50 [13]: > 100 µM
GI50 [14]: > 100 µM
GI50 [17]: 30.2 µM
GI50 [20]: 29.5 µM
GI50 [21]: 32.4 µM
GI50 [22]: 19.5 µM
GI50 [23]: 60.3 µM
GI50 [26]: 31.6 µM
GI50 [27]: 55 µM
GI50 [29]: 72.4 µM
GI50 [34]: 95.5 µM
GI50 [39]: 35.5 µM
GI50 [40]: 46.8 µM
GI50 [41]: > 100 µM
GI50 [43]: 40.7 µM
GI50 [45]: 52.5 µM

Structure (SMILES): CNC(=O)Nc1ccccc1
GI50 [1]: 100 µM
GI50 [2]: 100 µM
GI50 [3]: 100 µM
GI50 [4]: 100 µM
GI50 [5]: 100 µM
GI50 [6]: 100 µM
GI50 [7]: 100 µM
GI50 [8]: 100 µM
GI50 [9]: 100 µM
GI50 [10]: 100 µM
GI50 [11]: 100 µM
GI50 [12]: 100 µM
GI50 [13]: 100 µM
GI50 [14]: 100 µM
GI50 [15]: 100 µM
GI50 [16]: 100 µM
GI50 [17]: 100 µM
GI50 [18]: 100 µM
GI50 [19]: 100 µM
GI50 [20]: 100 µM
GI50 [21]: 100 µM
GI50 [22]: 74.1 µM
GI50 [23]: 100 µM
GI50 [24]: 100 µM
GI50 [25]: 100 µM
GI50 [26]: 100 µM
GI50 [27]: 100 µM
GI50 [28]: 100 µM
GI50 [29]: 100 µM
GI50 [30]: 100 µM
GI50 [31]: 100 µM
GI50 [32]: 100 µM
GI50 [33]: 100 µM
GI50 [34]: 100 µM
GI50 [35]: 100 µM
GI50 [36]: 100 µM
GI50 [37]: 100 µM
GI50 [38]: 100 µM
GI50 [39]: 100 µM
GI50 [40]: 100 µM
GI50 [41]: 100 µM
GI50 [42]: 100 µM
GI50 [43]: 100 µM
GI50 [44]: 100 µM
GI50 [45]: 100 µM

Structure (SMILES): CC(NC(=O)Nc1nc2ccccc2s1)(C(F)(F)F)C(F)(F)F
GI50 [1]: 24.5 µM
GI50 [2]: 75.9 µM
GI50 [3]: 38.9 µM
GI50 [4]: 46.8 µM
GI50 [5]: 64.6 µM
GI50 [6]: 45.7 µM
GI50 [7]: 38.9 µM
GI50 [8]: 26.9 µM
GI50 [9]: 34.7 µM
GI50 [10]: 37.2 µM
GI50 [11]: 60.3 µM
GI50 [13]: 24.5 µM
GI50 [14]: 41.7 µM
GI50 [15]: 27.5 µM
GI50 [16]: 52.5 µM
GI50 [17]: 3.63 µM
GI50 [18]: 41.7 µM
GI50 [19]: 30.2 µM
GI50 [20]: > 100 µM
GI50 [21]: 51.3 µM
GI50 [22]: 7.59 µM
GI50 [23]: 97.7 µM
GI50 [24]: 33.9 µM
GI50 [25]: 16.2 µM
GI50 [26]: 49 µM
GI50 [27]: 25.7 µM
GI50 [28]: 81.3 µM
GI50 [29]: 36.3 µM
GI50 [30]: 38 µM
GI50 [31]: 21.9 µM
GI50 [32]: > 100 µM
GI50 [33]: 20.4 µM
GI50 [34]: 2.19 µM
GI50 [35]: 72.4 µM
GI50 [36]: 19.5 µM
GI50 [37]: 52.5 µM
GI50 [38]: 28.8 µM
GI50 [39]: 74.1 µM
GI50 [40]: > 100 µM
GI50 [41]: 31.6 µM
GI50 [42]: 49 µM
GI50 [43]: > 100 µM
GI50 [44]: 38 µM
GI50 [45]: 18.6 µM
